According to ChEMBL document CHEMBL2157873, “Development and characterization of endocannabinoid hydrolases FAAH and MAGL inhibitors bearing a benzotriazol-1-yl carboxamide scaffold” (Bioorg Med Chem, 2012):
Calls of active or inactive are those of the source. The calls are words filed in the database; no cut-off is given here.

Legend:
Monoglyceride lipase [1] = biological target: T1, Monoglyceride lipase (Homo sapiens, UniProt Q99685); assay: Inhibition of human MAGL assessed as [3H]-2-OG hydrolysis preincubated for 30 mins before [3H]-2-OG addition measured after 10 mins by liquid scintillation counting
T1 sequence (Q99685 whole entry): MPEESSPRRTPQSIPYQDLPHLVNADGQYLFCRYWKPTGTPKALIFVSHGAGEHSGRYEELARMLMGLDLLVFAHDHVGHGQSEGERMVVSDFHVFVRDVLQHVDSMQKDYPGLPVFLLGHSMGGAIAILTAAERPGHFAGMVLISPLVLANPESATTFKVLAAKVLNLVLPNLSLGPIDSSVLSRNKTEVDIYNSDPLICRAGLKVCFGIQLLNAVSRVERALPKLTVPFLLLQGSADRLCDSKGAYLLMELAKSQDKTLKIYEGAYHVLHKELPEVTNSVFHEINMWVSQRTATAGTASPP
Procedure, shortened: (§1)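 [3H]-2-oleoylglycerol then added at 10 µM final. Stopped with methanol-chloroform (1:1), centrifuged 5 min at 700 g, aqueous-phase radioactivity read by liquid scintillation, no-enzyme blank subtracted. Means of three independent experiments in duplicate.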

Homo sapiens = species: Homo sapiens; assay: Selectivity ratio of IC50 for human recombinant FAAH to IC50 for human MAGL
Procedure, shortened: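 Selectivity calculated as IC50 for human FAAH divided by IC50 for human MAGL. Both IC50 values from radiometric hydrolysis assays: [3H]-AEA with MBP-fused FAAH and [3H]-2-OG with pure MAGL. Each assay had 30 min inhibitor preincubation. Means of three independent experiments in duplicate.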

[2] = biological target: T2, Fatty-acid amide hydrolase 1 (Homo sapiens, UniProt O00519); assay: Inhibition of human recombinant FAAH assessed as [3H]-AEA hydrolysis preincubated for 30 mins […] measured after 10 mins by liquid scintillation counting
T2 sequence (O00519 whole entry): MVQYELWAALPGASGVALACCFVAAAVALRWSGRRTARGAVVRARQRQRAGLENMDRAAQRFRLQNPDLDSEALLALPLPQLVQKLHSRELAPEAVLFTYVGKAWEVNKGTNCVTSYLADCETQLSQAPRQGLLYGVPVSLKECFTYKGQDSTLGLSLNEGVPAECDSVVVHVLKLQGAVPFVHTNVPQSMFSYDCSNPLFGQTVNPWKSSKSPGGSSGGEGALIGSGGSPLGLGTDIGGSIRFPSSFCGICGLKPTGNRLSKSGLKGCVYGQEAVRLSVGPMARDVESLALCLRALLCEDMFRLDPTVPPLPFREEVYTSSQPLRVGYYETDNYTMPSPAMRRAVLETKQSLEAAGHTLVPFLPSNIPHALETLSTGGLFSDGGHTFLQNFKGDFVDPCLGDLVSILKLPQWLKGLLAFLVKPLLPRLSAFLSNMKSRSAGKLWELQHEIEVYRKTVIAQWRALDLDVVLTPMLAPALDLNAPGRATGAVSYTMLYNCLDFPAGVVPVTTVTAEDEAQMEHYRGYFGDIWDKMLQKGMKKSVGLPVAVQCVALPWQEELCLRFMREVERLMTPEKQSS
Procedure, shortened: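 Human FAAH fused to maltose-binding protein, preincubated 30 min at 22 °C with inhibitor at various concentrations (Tris 10 mM, EDTA 1 mM, pH 8.0, inhibitor in DMSO). [3H]-anandamide (50,000 dpm) added, 10 min at 37 °C. Stopped with cold methanol/chloroform (1:1), aqueous-phase radioactivity by scintillation, blank subtracted, percent of control fitted as dose-response. Three independent experiments in duplicate.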

[3] = biological target: T3, Fatty-acid amide hydrolase 1 (Homo sapiens) (UniProt O00519); assay: Inhibition of human recombinant FAAH assessed as [3H]-AEA hydrolysis preincubated for 30 mins […] measured at 10^-5 M after 10 mins by liquid scintillation counting
T3 sequence (whole entry): T2 sequence (O00519 whole entry)

Monoglyceride lipase [4] = biological target: T1, Monoglyceride lipase; assay: Inhibition of MAGL; procedure, shortened: as §1
[5] = biological target: T4, Monoglyceride lipase (Homo sapiens) (UniProt Q99685); assay: Ratio of Kinact to Ki for human MAGL using p-nitrophenylpropionate as substrate
T4 sequence (whole entry): T1 sequence (Q99685 whole entry)
Procedure, shortened: (§2)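 MAGL (3 ng; Tris 50 mM, LDAO 0.1%, pH 8.0) added to p-nitrophenylpropionate (1.25 mM) plus inhibitor at various concentrations, both in DMSO. […] Done four times in quadruplicate.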

[6] = biological target: T4, Monoglyceride lipase (Homo sapiens); assay: Ratio of JZL184 IC50 to compound IC50 for human MAGL
[7] = biological target: Monoglyceride lipase (Homo sapiens) (UniProt Q99685); assay: Ratio of JZL184 IC50 to compound IC50 for human MAGL
[8] = biological target: T4, Monoglyceride lipase (Homo sapiens); assay: Irreversible inhibition of human MAGL assessed as [3H]-2-OG hydrolysis preincubated for 30 mins before [3H]-2-OG addition measured at 10^-8 M to 10^-9 M measured after 300 fold dilution rapid dilution assay
Procedure, shortened: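 Human MAGL (800 ng in Tris 50 mM, BSA 0.15%, pH 8.0) incubated 30 min at room temperature with inhibitor at 10^-8 or 10^-9 M in the mixture (DMSO). Diluted 300-fold in buffer, 15 min incubation, then [3H]-2-OG hydrolase activity read on an aliquot holding 10 ng enzyme by the standard radiometric method. Performed two times in triplicate.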

Monoglyceride lipase [9] = biological target: T1, Monoglyceride lipase; assay: Irreversible inhibition of human MAGL using p-nitrophenylpropionate as substrate; procedure, shortened: as §2
[10] = biological target: T2, Fatty-acid amide hydrolase 1; assay: Inhibition of FAAH
Procedure, shortened: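 Human FAAH fused to maltose-binding protein, preincubated 30 min at 22 °C with inhibitor (various concentrations, in DMSO) in Tris 10 mM, EDTA 1 mM, pH 8.0. [³H]-anandamide substrate added, then 10 min at 37 °C. Stopped with cold methanol/chloroform (1:1). Aqueous-phase radioactivity counted by liquid scintillation, with the no-enzyme blank subtracted. Activity taken as percent of control; IC50 from dose-response curves; three independent experiments in duplicate.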

Row | IC50 (Monoglyceride lipase [1]) [nM] | Ratio IC50 (Homo sapiens) | IC50 [2] [nM] | Compound | other results
1 | 38 | 60 | 2290 | O=C(c1cc(N2CCN(C(=O)n3nnc4ccccc43)CC2)ccc1[N+](=O)[O-])N1CCCCC1 | –
2 | 12 | 7.6 | 89 | O=C(N1CCN(Cc2ccc([N+](=O)[O-])cc2)CC1)n1nnc2ccccc21 | –
3 | 8 | 2.4 | 19 | O=C(N1CCN(Cc2ccccc2)CC1)n1nnc2ccccc21 | –
4 | 63 | 79 | 5010 | CN(C)C(=O)c1cc(N2CCN(C(=O)n3nnc4ccccc43)CC2)ccc1[N+](=O)[O-] | –
5 | 23 | 0.4 | 9 | O=C(N1CCN(Cc2cccc(-c3ccccc3)c2)CC1)n1nnc2ccccc21 | –
6 | 21 | 0.5 | 11 | O=C(N1CCN(c2ccccc2)CC1)n1nnc2ccccc21 | –
7 | 162 | > 100 | – | O=C(c1cc(N2CCN(C(=O)n3nnc4ccccc43)CC2)ccc1[N+](=O)[O-])N1CCOCC1 | inhibition [3]: 40%
8 | 10500 | – | – | O=C(NCCc1ccc(O)c(O)c1)n1nnc2ccccc21 | –
9 | 30 | 0.44 | 13 | O=C(N1CCN(c2ccccc2F)CC1)n1nnc2ccccc21 | –
10 | – | – | – | O=C(N1CCN(C(c2ccccc2)c2ccccc2)CC1)n1nnc2ncccc21 | IC50 (Monoglyceride lipase [4]): 4 nM
11 | 33 | 1 | 32 | O=C(N1CCN(Cc2ccccc2-c2ccccc2)CC1)n1nnc2ccccc21 | –
12 | 3 | 0.7 | 2 | O=C(N1CCC(Cc2ccccc2)CC1)n1nnc2ccccc21 | –
13 | 955 | 2 | 1950 | O=C(c1ccc(N2CCN(C(=O)n3nnc4ccccc43)CC2)c([N+](=O)[O-])c1)N1CCOCC1 | –
14 | 32 | 0.47 | 15 | COc1ccc(N2CCN(C(=O)n3nnc4ccccc43)CC2)cc1 | –
15 | 13 | 3.4 | 44 | O=C(NC1CCCCC1)c1cccc(CN2CCN(C(=O)n3nnc4ccccc43)CC2)c1 | –
16 | 9 | 2.5 | 22 | O=C(N1CCN(Cc2ccc(Br)cc2)CC1)n1nnc2ccccc21 | –
17 | 676 | 41 | 27500 | O=C(O)c1cccc(CN2CCN(C(=O)n3nnc4ccccc43)CC2)c1 | –
18 | 8 | 5.4 | 43 | O=C(N1CCN(Cc2cccc([N+](=O)[O-])c2)CC1)n1nnc2ccccc21 | –

Row | IC50 (Monoglyceride lipase [1]) [nM] | Ratio IC50 (Homo sapiens) | IC50 [2] [nM] | Compound | other results
19 | 71 | 0.04 | 3 | Cc1ccccc1N1CCN(C(=O)n2nnc3ccccc32)CC1 | –
20 | 19 | 19 | 363 | O=C(Nc1ccccc1)c1cc(N2CCN(C(=O)n3nnc4ccccc43)CC2)ccc1[N+](=O)[O-] | –
21 | 224 | 0.08 | 19 | O=C(N1CCN(c2ccccc2[N+](=O)[O-])CC1)n1nnc2ccccc21 | –
22 | 41 | 12 | 490 | O=C(NC1CCCCC1)c1cc(N2CCN(C(=O)n3nnc4ccccc43)CC2)ccc1[N+](=O)[O-] | –
23 | 102 | 2.7 | 275 | CN(C)C(=O)c1cccc(CN2CCN(C(=O)n3nnc4ccccc43)CC2)c1 | –
24 | 0.54 | 1040 | 562 | O=C(N1CCN(C(c2ccccc2)c2ccccc2)CC1)n1nnc2ccccc21 | Ratio [5]: 208000; Ratio IC50 [6]: 70; Ratio IC50 [7]: 70; inhibition [8]: Active; Ki (Monoglyceride lipase [9]): 75.7 nM
25 | 234 | 8.9 | 2090 | CC(C)NC(=O)c1cc(N2CCN(C(=O)n3nnc4ccccc43)CC2)ccc1[N+](=O)[O-] | –
26 | 9 | 1.3 | 12 | O=C(N1CCN(Cc2ccc3ccccc3c2)CC1)n1nnc2ccccc21 | –
27 | 11 | 1.5 | 17 | O=C(N1CCN(Cc2ccc(Cl)cc2)CC1)n1nnc2ccccc21 | –
28 | 36 | 1.6 | 58 | O=C(c1cccc(CN2CCN(C(=O)n3nnc4ccccc43)CC2)c1)N1CCCCC1 | –
29 | 372 | 0.43 | 158 | CC(C)NC(=O)c1ccc(N2CCN(C(=O)n3nnc4ccccc43)CC2)c([N+](=O)[O-])c1 | –
30 | 3 | 4 | 13 | O=C(N1CCN(Cc2cccc3ccccc23)CC1)n1nnc2ccccc21 | –
31 | 324 | 4.3 | 1380 | CN1CCN(C(=O)c2cccc(CN3CCN(C(=O)n4nnc5ccccc54)CC3)c2)CC1 | –
32 | 20 | 1.7 | 34 | O=C(N1CCN(c2ccc([N+](=O)[O-])cc2)CC1)n1nnc2ccccc21 | –
33 | 62 | 0.3 | 18 | O=C(N1CCN(Cc2ccc(-c3ccccc3)cc2)CC1)n1nnc2ccccc21 | –
34 | 141 | > 100 | – | CN1CCN(C(=O)c2cc(N3CCN(C(=O)n4nnc5ccccc54)CC3)ccc2[N+](=O)[O-])CC1 | inhibition [3]: 40%
35 | 7 | 4.8 | 35 | O=C(Nc1ccccc1)c1cccc(CN2CCN(C(=O)n3nnc4ccccc43)CC2)c1 | –

Row | Compound | IC50 (Monoglyceride lipase [1]) [nM] | Ratio IC50 (Homo sapiens) | IC50 [2] [nM] | other results
36 | O=C(N1CCN(Cc2ccc(F)cc2)CC1)n1nnc2ccccc21 | 10 | 1.5 | 15 | –
37 | O=C(Oc1ccc([N+](=O)[O-])cc1)N1CCC(C(O)(c2ccc3c(c2)OCO3)c2ccc3c(c2)OCO3)CC1 | – | – | 36300 | IC50 [10]: 4690 nM
38 | O=C(N1CCN(Cc2cccc(Cl)c2)CC1)n1nnc2ccccc21 | 2 | 4.5 | 9 | –
39 | O=C(N1CCN(C/C=C/c2ccccc2)CC1)n1nnc2ccccc21 | 33 | 0.8 | 28 | –
